Source: PubChem BioAssay (several laboratories)
MC4R antag cAMP: antagonists of human melanocortin 4 receptor (MC4R). P32245. MC4R-expressing cells, MTII-stimulated cAMP, LANCE TR-FRET. inhibition, % at 6.5 µM. hit rate 0.48% among 360,000;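 active = inhibition above its plate's cutoff, the mean of tested wells on that plate plus 3 SD, cut at about 29% in these data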;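 also: 0% = Melanotan II alone and 100% = Melanotan II plus saturating MCL0020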
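Material: human MC4R-expressing U2OS cells. Probe or stimulus: Melanotan II challenge. Dosing: 6.5 µM single dose. Times: 30-min compound, 1-h challenge, 1-h detection, room temperature. Technique: TR-FRET with Eu-cAMP and labeled anti-cAMP, 671 nm. Replication: singlicate.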
HTR2A ag: activates the mouse 5-HT2A serotonin receptor; hit rate 0.66% among 360,000; CHO-K1 mHTR2A beta-arrestin complementation, luminescence; percent of 30 µM serotonin response; activation, % at 7.6 µM;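 active = activation above a run cutoff, the mean activation of all tested compounds plus 3 SD, cut at about 14% in these data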;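 also: 0% = plate median of compound wells and 100% = 30 µM serotonin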
MC4R barr agon: activates human MC4R beta-arrestin recruitment | hit rate 0.98% among 360,000 | U2OS MC4R beta-arrestin complementation, luminescence; percent of melanotan II response, DMSO zero | AID 540308 | activation, % at 8.9 µM;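 active = activation above a per-plate cutoff, the mean activation of sample wells on that plate plus 3 SD, cut at about 8% in these data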
Beta2AR agonist: human beta-2 adrenergic receptor agonism by FAP; P07550; Am2.2-beta2AR cells, FAP receptor internalization, flow cytometry; response, % (concentration not given with the values); hit rate 0.43% among 340,000;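 active = response above a set limit, near 3 SD of response in nonfluorescent compounds, cut at about 42% in these data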
TAAR1 agonist: human TAAR1 agonism; hit rate 0.99% among 360,000; activation, % at 3 µM; CHO RD-HGA16 TAAR1, Fluo-8 calcium fluorescence; vehicle wells 0%, saturating PEA agonist 100%; Q96RJ0; AID 624467;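 active = activation above the mean activation of all test compounds in the run plus 3 SD, cut at about 38% in these data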
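test system = CHO RD-HGA16 cells carrying human TAAR1 plus Gα16 | schedule = 17-24 h seeding, 75 min 37 °C dye, 30 min RT | compound dosing = 3 µM single concentration | control set = DMSO and PEA EC100 | replicates = n 1 | signal = Fluo-8 fluorescence, 5 s baseline then 140 s kinetic read | measure = percent activation vs PEA EC100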
TAAR1 antag: human TAAR1 antagonism | CHO RD-HGA16 TAAR1, Fluo-8 calcium fluorescence, antagonist | inhibition, % at 3 µM | hit rate 1.5% among 360,000;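 active = inhibition above a per-plate cutoff, the mean inhibition of test compounds on that plate plus 3 SD, cut at about 49% in these data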;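 also: 0% = DMSO plus EC80 beta-PEA response and 100% = DMSO alone without agonist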
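Test system: hTAAR1-expressing CHO RD-HGA16 cells, Gα16-coupled; Probe or stimulus: EC80 β-phenethylamine stimulus; Compound dosing: single nominal final test compound concentration of 3 µM; Timing: 140 s kinetic read after compound, 140 s after agonist; Signal: Fluo-8 calcium-sensitive fluorescence; Measure: % inhibition of agonist calcium response; Controls: DMSO and EC80 PEA controls.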
U2OS cAMP counter: nonselective cAMP signaling inhibitor, MC4R antagonist counter-screen | shares compounds with MC4R antag cAMP | AID 602193 | hit rate 26% among 1,600 | inhibition, % at 6.5 µM | parental U2OS, forskolin cAMP, LANCE TR-FRET;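 active = mean inhibition over triplicates above the low-control well mean plus 3 SD, set per campaign, cut at about 13% in these data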;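 also: signal is single emission at 671 nm which falls as cellular cAMP rises; 0% = forskolin-stimulated wells and 100% = buffer without forskolin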
MC4R antag conf: human MC4R cAMP antagonism confirmation. AID 602195. MC4R-expressing cells, MTII-stimulated cAMP, TR-FRET. shares compounds with MC4R antag cAMP. inhibition, % at 6.5 µM. hit rate 27% among 1,600; in the data active = inhibition above about 29%;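 also: 0% = agonist stimulated wells alone and 100% = agonist stimulated wells plus saturating reference antagonist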
MC4R barr ag: human MC4R beta-arrestin agonism confirmation. hit rate 31% among 2,400. activation, % at 8.9 µM. U2OS MC4R beta-arrestin recruitment, luminescence; scaled DMSO 0%, Melanotan II 100%. shares compounds with MC4R barr agon;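 active = mean activation across replicates above the hit cutoff set in the earlier primary screen, cut at about 8% in these data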
MOR-DOR barr ag: counter-screen for MC4R agonists: agonists of mu-delta opioid heterodimer. U2OS PathHunter beta-arrestin, beta-gal luminescence; percent of deltorphin B response, DMSO zero. shares compounds with MC4R barr agon. AID 602194. activation, % at 9.2 µM. hit rate 5.8% among 2,400;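 active = mean activation across replicates exceeds the hit threshold derived in the earlier primary screen, cut at about 18% in these data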;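 also: 100% = deltorphin B at 0.9 µM final and 0% = DMSO alone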
Target sequence (P35372 whole entry, looked up): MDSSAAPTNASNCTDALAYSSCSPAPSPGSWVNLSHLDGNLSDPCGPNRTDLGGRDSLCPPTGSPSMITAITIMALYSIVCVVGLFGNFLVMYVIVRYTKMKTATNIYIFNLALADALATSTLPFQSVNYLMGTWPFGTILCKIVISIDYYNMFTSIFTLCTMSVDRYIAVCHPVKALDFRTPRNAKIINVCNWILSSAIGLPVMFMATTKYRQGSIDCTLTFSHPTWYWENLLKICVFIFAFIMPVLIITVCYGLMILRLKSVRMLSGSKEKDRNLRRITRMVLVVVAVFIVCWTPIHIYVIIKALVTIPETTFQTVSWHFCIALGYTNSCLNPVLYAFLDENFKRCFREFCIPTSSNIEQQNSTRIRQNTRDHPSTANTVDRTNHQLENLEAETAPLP
Target sequence (P41143 whole entry, looked up): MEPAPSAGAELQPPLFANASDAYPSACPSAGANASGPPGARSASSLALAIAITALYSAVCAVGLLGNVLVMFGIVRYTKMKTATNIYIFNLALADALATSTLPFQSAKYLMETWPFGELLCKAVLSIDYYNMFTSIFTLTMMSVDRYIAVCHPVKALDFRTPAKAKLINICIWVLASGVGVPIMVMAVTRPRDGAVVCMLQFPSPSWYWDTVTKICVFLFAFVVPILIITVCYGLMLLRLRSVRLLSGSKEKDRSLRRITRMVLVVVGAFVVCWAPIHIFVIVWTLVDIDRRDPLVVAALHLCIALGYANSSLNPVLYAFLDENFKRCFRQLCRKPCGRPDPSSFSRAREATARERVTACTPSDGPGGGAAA
* hit, by the source's call; x = not tested or not shown. In the library only some 4.3% were active in any assay of this set; here they are far more common.

SMILES | MC4R antag cAMP | HTR2A ag | MC4R barr agon | Beta2AR agonist | TAAR1 agonist | TAAR1 antag | U2OS cAMP counter | MC4R antag conf | others
CCCCCCCCCCC[N+](C)(C)CC/C=C1/c2ccccc2Sc2ccc(Cl)cc21 | 36* | -1 | 21* | 0 | x | x | 7 | 30* | MC4R barr ag=25*;MOR-DOR barr ag=19*
CC(C)(C)C(=O)Nc1ccccc1N1CCN(C(=O)c2ccc(Cl)cc2)CC1 | 2 | -1 | 1 | 0 | 2 | -28 | x | x
Cc1c(C(=O)O)sc2[nH]c(=O)n(Cc3ccccc3)c(=O)c12 | 20 | 8 | -1 | 8 | 3 | -1 | x | x
Cc1ccc(/C=C/C(=O)N2CCN(S(=O)(=O)c3ccc(C)c(C)c3)CC2)o1 | 38* | -2 | -1 | 9 | -2 | -6 | -2 | 7
O=C(Nc1cccc(O)c1)c1cc2nc(-c3ccccc3)cc(-c3ccccc3)n2n1 | 16 | -1 | 12* | 12 | 3 | 37 | x | x | MC4R barr ag=8;MOR-DOR barr ag=5
CC1(Cc2c(Cl)cccc2Cl)C(=O)Nc2cc(-c3ccccc3Cl)ccc21 (centres undefined) | 9 | 0 | 0 | x | 0 | -1 | x | x
CCN(CC)CCCNC(=O)c1ccc(S(=O)(=O)Nc2ccc(C)c(C)c2)cc1 | 9 | -5 | -1 | 3 | -1 | 7 | x | x
Cc1ccc(N(CC(=O)NC(C)c2ccccc2)S(=O)(=O)c2cccs2)cc1 (centres undefined) | 5 | 0 | 17* | 1 | 1 | -2 | x | x | MC4R barr ag=-5;MOR-DOR barr ag=2
CC(=O)OC[C@]12CC[C@H]3[C@@](C)(CC[C@H]4C(C)(C)CCC[C@]34C)[C@@H]1CC(C1=CC(=O)OC1O)O2 (some centres undefined) | 52* | 0 | 91* | x | 1 | 60* | 6 | 35* | MC4R barr ag=26*;MOR-DOR barr ag=82*
N#CC1=C(N)NC(SCc2ccc(Br)cc2)=C(C#N)C12CCCCC2 | 3 | -5 | 0 | 0 | 22 | 27 | x | x
CN1CCN(C(=O)C2CCN(c3ncc(C(F)(F)F)cc3Cl)CC2)CC1 | 7 | -4 | -1 | -16 | 3 | -7 | x | x
O=C(/C=C/c1ccc2c(c1)OCO2)N1CCN(c2ccc(Cl)cc2)CC1 | 29* | 3 | 13* | -8 | 11 | -13 | -3 | -17 | MC4R barr ag=2;MOR-DOR barr ag=4
CCN(Cc1cc2ccccc2[nH]c1=O)S(=O)(=O)c1ccccc1 | 0 | 7 | 0 | -24 | 7 | 1 | x | x
CC(=O)c1sccc1NC(=O)c1ccccc1C(=O)O | 72* | 0 | 0 | -6 | 18 | 2 | 29* | 61*
COc1ccc(NC(=O)N(C)C[C@H]2Oc3ccc(NC(=O)Cn4cnnn4)cc3C(=O)N([C@H](C)CO)C[C@@H]2C)cc1 | 3 | 1 | -1 | -4 | 4 | 10 | x | x
Cc1ccc(NC(=O)CN2C(=O)S/C(=C\c3cccn3C)C2=O)cc1 | 8 | -6 | 15* | 7 | 3 | 8 | x | x | MC4R barr ag=-1;MOR-DOR barr ag=5
CCOC(=O)CC1C(=O)NCCN1C(=S)Nc1ccccc1 (centres undefined) | 29* | 9 | 2 | 2 | 8 | -19 | -7 | -22
COC(=O)CSc1nnc(CNc2nc(-c3ccccc3)cs2)n1C | 11 | 1 | -1 | -1 | 1 | -12 | x | x
Cc1nn(CC(=O)N2CCc3ccccc3C2)c(C)c1Cl | 1 | 3 | -1 | -3 | 6 | 0 | x | x
O=C(O)CN1CCCCCC1=O | 12 | -3 | -3 | 7 | 4 | 14 | x | x
COc1cc(OC)cc(C(=O)OCC(=O)Nc2ccc(N3CCCCC3)cc2)c1 | -2 | 3 | 13* | 6 | 8 | 5 | x | x | MC4R barr ag=2;MOR-DOR barr ag=10
COc1ccc([C@H]2CC(=O)C=C(c3ccc(C)c4ccccc34)C2)cc1 | 3 | -2 | 0 | 3 | 4 | 4 | x | x
CCc1sc(C(=O)Nc2ncccc2O)cc1C | 1 | 0 | -2 | -1 | 0 | -3 | x | x
Cc1cnc(NC(=O)c2nn(C)cc2[N+](=O)[O-])s1 | 10 | 1 | -1 | 1 | 6 | 5 | x | x
COC(=O)c1[nH]c2ccc(C)cc2c1NC(=O)CCN1CCN(Cc2ccc3c(c2)OCO3)CC1 | 3 | -1 | 0 | 5 | 1 | 9 | x | x
SMILES | MC4R antag cAMP | HTR2A ag | MC4R barr agon | Beta2AR agonist | TAAR1 agonist | TAAR1 antag | U2OS cAMP counter | MC4R antag conf | others
CCC1=NN2C(=N)/C(=C\c3cccn3-c3ccc(C)cc3C)C(=O)N=C2S1 | 44* | -1 | 1 | -1 | 7 | 0 | 1 | 9
Cc1cc(C=O)c(C)n1-c1cccc(C(=O)O)c1 | 33* | 0 | 0 | 2 | 2 | -7 | 1 | 3
COC(=O)c1cc([N+](=O)[O-])c(-n2ccnc2)c([N+](=O)[O-])c1 | 31* | -1 | 0 | 7 | 7 | -2 | -3 | 0
CCc1ccc2[nH]c(=O)c(CN(Cc3ccccc3)Cc3nnnn3Cc3ccco3)cc2c1 | 12 | 0 | 0 | 6 | 9 | 36 | x | x
CCCCCCCCCCCCCCCC[N+](C)(C)Cc1ccc(F)cc1 | 42* | -5 | 16* | -10 | 23 | 39 | -1 | 32* | MC4R barr ag=31*;MOR-DOR barr ag=13
Cc1ccc(C(=O)N/C(=C\c2ccc(-c3cccc([N+](=O)[O-])c3)o2)C(=O)NCCCN(C)C)cc1 | -19 | 7 | 1 | -4 | 1 | -6 | x | x
CC(C)(C)OC(=O)NCCc1nnc(S(=O)(=O)Cc2ccc(Cl)cc2Cl)o1 | 31* | -1 | -2 | 21 | 15 | 1 | 4 | 38*
Cn1ccsc1=NC(=O)c1ccc(S(C)(=O)=O)cc1 | 0 | 2 | -2 | -10 | -2 | 4 | x | x
Cc1ccc(S(=O)(=O)NCC(=O)OCC(=O)Nc2ccccc2OC(F)F)cc1 | 33* | -1 | -1 | 2 | -1 | -4 | 13* | 29*
